Bioassay records as filed in PubChem BioAssay.
TRPC6 inh – mouse TRPC6 channel inhibitors, primary screen, cell-based, HEK293, membrane potential dye; ACh-evoked depolarization; hits give low values; B-score at 10 µM; Short transient receptor potential channel 6 (Mus musculus), Q61143; 310,000 tested, 1.1% active;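 active means B-score under library mean minus 3 SD, initial fluorescence not abnormally high, positive integrated signal ratio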;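 further: B-score derived from integrated fluorescence ratio over the kinetic read; more negative B-score means stronger inhibition of depolarization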
TRPC4 agonist – activators of mouse TRPC4 channel, primary screen, Fluo4 calcium, HEK293 TRPC4beta/mu-opioid cells | AID 2237, 2010 | 310,000 tested, 0.49% active | B-score at 10 µM | Fluo4 calcium fluorescence; hits give high values | Short transient receptor potential channel 4 (Mus musculus), Q9QUQ5;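 active means B-score above 5 SD of library B-scores, and initial fluorescence ratio not above library mean plus 5 SD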;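 further: positive B-score marks a calcium rise read as TRPC4 activation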
Target sequence (Q9QUQ5 whole entry, looked up): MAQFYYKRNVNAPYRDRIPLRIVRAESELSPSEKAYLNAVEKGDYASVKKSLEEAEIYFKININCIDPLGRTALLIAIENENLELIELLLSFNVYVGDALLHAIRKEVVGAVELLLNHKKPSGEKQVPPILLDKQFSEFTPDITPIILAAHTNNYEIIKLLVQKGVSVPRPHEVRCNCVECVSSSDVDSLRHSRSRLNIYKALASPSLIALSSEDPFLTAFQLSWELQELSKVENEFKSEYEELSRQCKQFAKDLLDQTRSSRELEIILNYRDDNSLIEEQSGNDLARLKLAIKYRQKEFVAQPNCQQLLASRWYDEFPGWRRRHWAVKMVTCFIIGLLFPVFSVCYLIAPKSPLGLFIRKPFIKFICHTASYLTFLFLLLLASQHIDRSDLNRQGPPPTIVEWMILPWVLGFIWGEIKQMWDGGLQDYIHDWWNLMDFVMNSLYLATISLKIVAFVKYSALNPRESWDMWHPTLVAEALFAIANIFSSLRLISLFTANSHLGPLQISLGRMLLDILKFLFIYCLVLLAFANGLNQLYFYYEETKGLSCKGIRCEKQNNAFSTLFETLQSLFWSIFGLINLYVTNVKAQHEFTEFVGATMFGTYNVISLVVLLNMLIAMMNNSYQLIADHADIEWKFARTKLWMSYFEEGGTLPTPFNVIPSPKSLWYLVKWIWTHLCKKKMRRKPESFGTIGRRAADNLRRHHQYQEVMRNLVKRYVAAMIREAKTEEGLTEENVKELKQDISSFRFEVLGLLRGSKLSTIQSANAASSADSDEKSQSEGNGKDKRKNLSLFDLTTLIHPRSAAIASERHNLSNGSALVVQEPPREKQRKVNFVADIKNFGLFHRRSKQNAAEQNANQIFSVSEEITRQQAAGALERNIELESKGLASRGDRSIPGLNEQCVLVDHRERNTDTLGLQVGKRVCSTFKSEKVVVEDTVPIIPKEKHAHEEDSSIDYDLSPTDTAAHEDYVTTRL
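Incubation: 45 min room-temperature Fluo4 loading, 110 s read / System: HEK293 cells stably co-expressing mouse TRPC4beta and mu-opioid receptor / Signal: Fluo4 fluorescence, kinetic / Control set: buffer (low) and maximal DAMGO (high) / Measure: integrated baseline-normalised fluorescence ratio, converted to per-well B score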
TRPC4 block – inhibitors of mouse TRPC4 channel, primary screen, Fluo4 calcium, HEK293 TRPC4beta/mu-opioid cells; 300,000 tested, 0.39% active; DAMGO-evoked Fluo4 calcium flux; hits give low values; B-score at 10 µM; AID 2247, 2010; Short transient receptor potential channel 4 (Mus musculus), Q9QUQ5;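 active means B-score over 3 SD under the library average, no early fluorescence shift, positive overall ratio signal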
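material = TRPC4beta/mu-opioid receptor HEK293 cell line | probe or stimulus = sequential submaximal and maximal DAMGO stimulation | compound dosing = one concentration per compound | measured by = Fluo4 Ca2+ flux fluorescence | evaluation = integrated fluorescence ratio relative to baseline, converted to per-well B score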
TRPC4 PAM – positive allosteric modulators of TRPC4, primary screen, cell-based, mouse TRPC4beta, HEK293 mu-opioid, Fluo-4 calcium. DAMGO EC20, Fluo-4 Ca2+ flux; hits give high values. B-score at 10 µM. 310,000 tested, 0.42% active. AID 2227, 2009;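 active means B-score of calcium response area above 5 SD of library B-scores, with initial fluorescence ratio within 5 SD of library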;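 further: B-score of integrated fluorescence ratio over time as area under calcium response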
TRPC6 activator – mouse TRPC6 channel activators, primary screen, cell-based, HEK293, membrane potential dye | AID 2550, 2010 | 310,000 tested, 0.13% active | B-score at 10 µM | HEK293-TRPC6 membrane potential dye fluorescence; hits give high values;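 active means B-score of the integrated fluorescence ratio above library mean plus 3 SD, and starting fluorescence ratio within library mean plus 5 SD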;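 further: higher score means more depolarization so channel activation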
TRPC4 sel inh 2 – second selectivity test of TRPC6 inhibitors: effect on mouse TRPC4; shares compounds with TRPC6 inh; HEK293 TRPC4/MOR, membrane potential dye fluorescence; channel activated by saturating DAMGO dose; inhibition, % at 10 µM; 920 tested, 42% active; AID 2776;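 active means compounds whose fluorescence signal differed from control wells by over 3 SD, either direction, in both duplicate plates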
TRPC4 spec – mouse TRPC4 modulation by TRPC6 hits, confirmation, selectivity assay for TRPC6 inhibitor project, cell-based, HEK293 TRPC4/mu-opioid, membrane potential dye; activity change, negative = inhibition, % at 10 µM; shares compounds with TRPC6 inh; membrane potential fluorescence; 920 tested, 61% active;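 active means rise or fall in signal beyond 3 SD of buffer-only wells in both replicate plates, either sign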;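 further: integrated kinetic ratio of fluorescence range over baseline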
HEK293 MPD ctr 2-1 – nonspecific membrane potential effects, parental HEK293, confirmation, counter-screen for TRPC6 inhibitor project, cell-based, second counter screen | shares compounds with TRPC6 inh | parental HEK293 membrane potential dye fluorescence; maximal acetylcholine challenge after compound addition | signal change vs control, % at 10 µM | 920 tested, 31% active | AID 2779, 2010;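 active means membrane potential signal moving either way by over 3 SD of the maximum-effect control, in both duplicate plates, meaning non-specific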
HEK293 MPD ctr-1 – membrane potential modulation in parental HEK293, confirmation, counter-screen for TRPC6 inhibitor project, cell-based. 920 tested, 60% active. shares compounds with TRPC6 inh. AID 2780, 2010. parental HEK293 membrane potential dye fluorescence. membrane potential signal change, % at 10 µM;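 active means membrane potential signal shifting up or down by more than 3 SD of buffer-only wells, on both duplicate plates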
HEK293 MPD ctr-2 – parental HEK293 membrane potential modulation, confirmation, counter-screen for TRPC6 modulator project, cell-based | membrane potential signal change, % at 10 µM | AID 488924, 2010 | 2,400 tested, 51% active | membrane potential dye fluorescence | shares compounds with TRPC6 inh;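 active means membrane potential signal moves up or down beyond 5 SD from buffer-only wells, on both duplicate plates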
HEK293 MPD ctr 2-2 – second check of TRPC6 modulator effects in parental HEK293 cells | inhibition, % at 10 µM | membrane potential dye fluorescence; after compound, maximal acetylcholine stimulation | 2,400 tested, 14% active | shares compounds with TRPC6 inh;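 active means membrane potential signal drops by more than 5 SD from the mean control signal, in both duplicate plates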;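 further: plate controls were acetylcholine ECmax control wells for no effect and buffer only wells for full effect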
TRPC4/MOR mod – TRPC4 modulation by TRPC6 hit compounds, confirmation, selectivity assay for TRPC6 modulator project, cell-based, HEK293 TRPC4/mu-opioid, membrane potential dye, mouse | shares compounds with TRPC6 inh | membrane potential fluorescence | percent change from control (negative = decrease, positive = increase), % at 10 µM | 2,400 tested, 69% active | AID 488927, 2010;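 active means membrane potential signal moved up or down beyond 5 SD of buffer control wells, in both duplicate plates, actives on both sides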;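 further: plate controls were assay buffer wells for no effect and DAMGO maximal-effect wells for full effect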
TRPC4 ctr inh 2 – second selectivity test of TRPC6 modulators against mouse TRPC4; shares compounds with TRPC6 inh; inhibition, % at 10 µM; 2,400 tested, 55% active; AID 488928; HEK293 TRPC4/mu-opioid, membrane potential dye fluorescence; stimulated with maximal-effect DAMGO;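 active means drop in membrane potential signal beyond 5 SD of the control wells in both duplicate plates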;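 further: TRPC4 counter screen for TRPC6 hits run under conditions tuned for TRPC6 not TRPC4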
TRPC6 inh conf – mouse TRPC6 channel inhibitors, confirmation, HEK293 cells, membrane potential dye, duplicate. shares compounds with TRPC6 inh. ACh-evoked depolarization. inhibition, % at 10 µM. 3,300 tested, 43% active. AID 488960, 2010;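 active means fluorescence ratio falls more than 5 SD below the full-stimulation control mean, in both duplicate runs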;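 further: integrated fluorescence ratio of peak minus minimum over baseline after agonist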
TRPC6 act conf – mouse TRPC6 channel activators, confirmation, HEK293 cells, membrane potential dye, duplicate; shares compounds with TRPC6 inh; HEK293-TRPC6 membrane potential dye fluorescence, FDSS; activation, % at 10 µM; 2,800 tested, 11% active;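 active means ratio signal rise beyond 5 SD above unstimulated control wells' mean, seen in both duplicate runs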;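 further: plate controls were buffer EC0 wells for no effect and acetylcholine ECmax response for full effect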
* hit, by the source's call; i = inactive; . = not tested or not shown. An excerpt weighted towards active compounds, which were near 2.3% of everything screened.

SMILES	TRPC6 inh	TRPC4 agonist	TRPC4 block	TRPC4 PAM	TRPC6 activator	HEK293 MPD ctr-2	HEK293 MPD ctr 2-2	TRPC4/MOR mod	TRPC4 ctr inh 2	TRPC6 inh conf	TRPC6 act conf	others
CC(=O)c1c2c3c(cccc3n(C)c1=O)C(=O)c1ccccc1-2	i	i	i	i	i	.	.	.	.	.	.
Cc1cccc(C)c1OCCNC(=O)c1ccc2ccccc2n1	-13*	i	i	i	12*	150%*	i	i	44%*	91%*	78%*
Cc1ccccc1-c1nc(-c2ccc(NC(=O)c3cccs3)cc2)no1	-7.1*	i	i	i	i	.	.	.	.	i	i	TRPC4 sel inh 2=i;TRPC4 spec=i;HEK293 MPD ctr 2-1=i;HEK293 MPD ctr-1=i
COc1cc(C2C(C#N)=C(N)Oc3n[nH]c(-c4ccncc4)c32)cc(OC)c1OC (stereo unspecified)	i	i	i	i	i	.	.	.	.	.	.
CN(C)CCSc1nc(N)c2c3c(sc2n1)CN(C)CC3	-8.6*	i	i	i	i	-210%*	i	-39%*	46%*	55%*	i
N#Cc1c(-c2ccccc2)nc(SCC(=O)NC2CCCCC2)[nH]c1=O	i	i	i	i	i	.	.	.	.	.	.
O=C(Cn1ncc2c(=O)oc3ccccc3c21)NC1CC1	i	i	i	i	i	.	.	.	.	.	.
O=[N+]([O-])c1cccc(-c2c[n+]3c(n2-c2ccccc2)SCC3)c1	-5.2*	i	i	i	i	i	i	i	34%*	47%*	i
CC(NC(=O)/C(C#N)=C/c1ccc(C(=O)O)cc1)c1ccccc1 (stereo unspecified)	i	i	i	i	i	.	.	.	.	.	.
O=C(CSc1nc2cc(Cl)ccc2s1)N1CCN(C(=O)c2ccco2)CC1	i	i	i	i	i	.	.	.	.	.	.
COC(=O)c1sc2nc(-c3ccccc3)nc(N3CCN(C)CC3)c2c1C	-5.4*	i	i	i	i	-122%*	i	-29%*	i	i	i
Cc1ccc(C)c(NC(=O)CSc2nnc(CNC(=O)c3ccco3)n2C)c1	i	i	i	i	i	.	.	.	.	.	.
CN(C)C(=O)C(CCN1CCC(O)(c2ccc(Cl)cc2)CC1)(c1ccccc1)c1ccccc1	-5.4*	50*	i	i	i	115%*	i	78%*	112%*	61%*	.
CCOC(=O)C(=O)Nc1ccc(OCc2ccccc2)cc1	i	i	i	i	i	.	.	.	.	.	.
CC(=O)Nc1ccc(C(=O)NCC(c2ccco2)N(C)C)cc1 (stereo unspecified)	i	i	i	i	i	.	.	.	.	.	.
COc1ccc(CCNC(=O)C23CCC(C)(C(=O)C2=O)C3(C)C)cc1OC (stereo unspecified)	i	i	i	i	i	.	.	.	.	.	.
CC1CC(C)CN(C(=S)Nc2ccc(SC(F)F)cc2)C1 (stereo unspecified)	i	i	i	i	i	.	.	.	.	.	.
COCCC(=O)Nc1ccc2c(c1)CN(C(=O)c1ccc(CSC)o1)CC2	i	i	i	i	i	.	.	.	.	.	.
CNc1c2c(nn1C)CCCC2	i	i	i	i	i	.	.	.	.	.	.
CC(C)CC1NC(C(=O)O)Cc2c1[nH]c1ccccc21 (stereo unspecified)	i	i	i	i	i	.	.	.	.	.	.
Cc1ccc2nc(C)c3c(c2c1)N(c1ccc(F)cc1)CC3	-9.6*	i	-6*	i	i	.	.	.	.	105%*	i	TRPC4 sel inh 2=34%*;TRPC4 spec=i;HEK293 MPD ctr 2-1=27%*;HEK293 MPD ctr-1=-194%*
C[N+](C)(C)CCOC(=O)C1(c2ccccc2)CCCC1	-8.5*	i	i	i	i	.	.	.	.	69%*	i	TRPC4 sel inh 2=i;TRPC4 spec=i;HEK293 MPD ctr 2-1=1.0%*;HEK293 MPD ctr-1=i
CC(C)(C)c1ccc(OCCC(=O)OCC(=O)Nc2cccnc2Cl)cc1	i	i	i	i	i	.	.	.	.	.	.
Cc1cc2cc(C)c(NCCNC(=O)c3ccccc3F)nc2cc1C	-5.9*	i	i	i	i	i	i	i	46%*	i	i
COc1c(/C=N/NC(N)=S)c(C)nn1-c1ccccc1	i	i	i	i	i	.	.	.	.	.	.
CCN1CCN(S(=O)(=O)c2ccc(C(=O)Nc3sc4c(c3C(N)=O)CCN(CC)C4)cc2)CC1	-10*	i	i	i	i	-144%*	i	-27%*	37%*	58%*	i
